The values below come from ChEMBL document CHEMBL1136992, “Further studies at neuropeptide s position 5: discovery of novel neuropeptide S receptor antagonists” (J Med Chem, 2009).

The source made the active and inactive calls. No cut-off for these calls is given here. Square brackets hold non-standard residues; d marks the D form. Peptide text beside a SMILES is read from it. * marks the point of attachment. d(tBuAla) = CC(C)(C)C[C@@H](N)C(=O)O; d(aThr) = C[C@@H](O)[C@@H](N)C(=O)O; dCha = N[C@H](CC1CCCCC1)C(=O)O; dChg = N[C@@H](C(=O)O)C1CCCCC1; dPen = CC(C)(S)[C@@H](N)C(=O)O; dPhg = N[C@@H](C(=O)O)c1ccccc1; dNva = CCC[C@@H](N)C(=O)O; tBu = CC(C)(C)*

The target in one assay is T1, Neuropeptide S receptor (Mus musculus, UniProt Q8BZP8).
T1 sequence (Q8BZP8 whole entry): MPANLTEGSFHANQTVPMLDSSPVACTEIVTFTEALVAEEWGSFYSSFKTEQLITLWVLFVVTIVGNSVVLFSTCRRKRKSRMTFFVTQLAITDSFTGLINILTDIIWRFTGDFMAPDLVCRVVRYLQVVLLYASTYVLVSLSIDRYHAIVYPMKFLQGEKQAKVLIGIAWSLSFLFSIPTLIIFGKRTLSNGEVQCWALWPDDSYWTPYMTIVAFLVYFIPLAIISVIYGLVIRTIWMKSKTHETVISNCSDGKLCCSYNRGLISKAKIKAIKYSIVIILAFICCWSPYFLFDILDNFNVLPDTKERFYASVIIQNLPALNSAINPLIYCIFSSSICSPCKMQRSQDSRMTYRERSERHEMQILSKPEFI
In words: Agonist activity at mouse NPSR expressed in HEK293 cells by calcium mobilization assay. The class given is functional, cell-based. In a few lines:
(§1)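 HEK293 cells stably expressing mouse NPSR; intracellular calcium mobilization measured after peptide addition, concentration-response curves giving pEC50 and Emax as % over basal. Mean of at least four separate experiments performed in duplicate.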
On the technique in general: Calcium flux is commonly read through the fluorescence of an indicator in the cells.
What is called EC50 is the midpoint of the concentration-response curve. In the case of `CSCC[C@H](NC(=O)CNC(=O)[C@@H](NC(=O)CNC(=O)[C@@H](NC(=O)[C@@H](CC(C)(C)C)NC(=O)[C@H](CC(N)=O)NC(=O)[C@H](CCCN=C(N)N)NC(=O)[C@H](Cc1ccccc1)NC(=O)[C@@H](N)CO)C(C)C)[C@@H](C)O)C(=O)N[C@@H](CCCCN)C(=O)N[C@@H](CCCCN)C(=O)N[C@H](C(=O)N[C@@H](CO)C(=O)N[C@@H](Cc1ccccc1)C(=O)N[C@@H](CCC(N)=O)C(=O)N[C@@H](CCCN=C(N)N)C(=O)N[C@@H](C)C(=O)N[C@@H](CCCCN)C(=O)O)[C@@H](C)O` (H-SFRN[d(tBuAla)]VGTGMKKTSFQRAK-OH), the EC50 was 1660 nM.

Take `CCC[C@@H](NC(=O)[C@H](CC(N)=O)NC(=O)[C@H](CCCN=C(N)N)NC(=O)[C@H](Cc1ccccc1)NC(=O)[C@@H](N)CO)C(=O)N[C@H](C(=O)NCC(=O)N[C@H](C(=O)NCC(=O)N[C@@H](CCSC)C(=O)N[C@@H](CCCCN)C(=O)N[C@@H](CCCCN)C(=O)N[C@H](C(=O)N[C@@H](CO)C(=O)N[C@@H](Cc1ccccc1)C(=O)N[C@@H](CCC(N)=O)C(=O)N[C@@H](CCCN=C(N)N)C(=O)N[C@@H](C)C(=O)N[C@@H](CCCCN)C(=O)O)[C@@H](C)O)[C@@H](C)O)C(C)C` (H-SFRN[dNva]VGTGMKKTSFQRAK-OH): the EC50 was 2690 nM.

With `CSCC[C@H](NC(=O)CNC(=O)[C@@H](NC(=O)CNC(=O)[C@@H](NC(=O)[C@H](NC(=O)[C@H](CC(N)=O)NC(=O)[C@H](CCCN=C(N)N)NC(=O)[C@H](Cc1ccccc1)NC(=O)[C@@H](N)CO)c1ccccc1)C(C)C)[C@@H](C)O)C(=O)N[C@@H](CCCCN)C(=O)N[C@@H](CCCCN)C(=O)N[C@H](C(=O)N[C@@H](CO)C(=O)N[C@@H](Cc1ccccc1)C(=O)N[C@@H](CCC(N)=O)C(=O)N[C@@H](CCCN=C(N)N)C(=O)N[C@@H](C)C(=O)N[C@@H](CCCCN)C(=O)O)[C@@H](C)O` (H-SFRN[dPhg]VGTGMKKTSFQRAK-OH), the EC50 is 661 nM.

As to `CSCC[C@H](NC(=O)CNC(=O)[C@@H](NC(=O)CNC(=O)[C@@H](NC(=O)[C@H](NC(=O)[C@H](CC(N)=O)NC(=O)[C@H](CCCNC(=N)N)NC(=O)[C@H](Cc1ccccc1)NC(=O)[C@@H](N)CO)[C@H](C)O)C(C)C)[C@@H](C)O)C(=O)N[C@@H](CCCCN)C(=O)N[C@@H](CCCCN)C(=O)N[C@H](C(=O)N[C@@H](CO)C(=O)N[C@@H](Cc1ccccc1)C(=O)N[C@@H](CCC(N)=O)C(=O)N[C@@H](CCCNC(=N)N)C(=O)N[C@@H](C)C(=O)N[C@@H](CCCCN)C(=O)O)[C@@H](C)O` (H-SFRN[dT]VGTGMKKTSFQRAK-OH), the concentration giving a half-maximal response (EC50) was 794 nM.

With “H-SFRNGVGTGMKKTSFQRAKS-OH [NEUROPEPTIDE S]”, the half-maximal effective concentration (EC50) was 4.79 nM.

The target in another assay is T2, Neuropeptide S receptor (Mus musculus) (UniProt Q8BZP8).
T2 sequence (whole entry): T1 sequence (Q8BZP8 whole entry)
Kind of assay: Agonist activity at mouse NPSR expressed in HEK293 cells up to 10 uM by calcium mobilization assay. It is filed as functional, cell-based. In a few lines: as §1
Turning to `CSCC[C@H](NC(=O)CNC(=O)[C@@H](NC(=O)CNC(=O)[C@@H](NC(=O)[C@H](NC(=O)[C@H](CC(N)=O)NC(=O)[C@H](CCCNC(=N)N)NC(=O)[C@H](Cc1ccccc1)NC(=O)[C@@H](N)CO)[C@@H](C)O)C(C)C)[C@@H](C)O)C(=O)N[C@@H](CCCCN)C(=O)N[C@@H](CCCCN)C(=O)N[C@H](C(=O)N[C@@H](CO)C(=O)N[C@@H](Cc1ccccc1)C(=O)N[C@@H](CCC(N)=O)C(=O)N[C@@H](CCCNC(=N)N)C(=O)N[C@@H](C)C(=O)N[C@@H](CCCCN)C(=O)O)[C@@H](C)O` (H-SFRN[d(aThr)]VGTGMKKTSFQRAK-OH), the Emax result was “inactive”.

For `CSCC[C@H](NC(=O)CNC(=O)[C@@H](NC(=O)CNC(=O)[C@@H](NC(=O)[C@@H](CC1CCCCC1)NC(=O)[C@H](CC(N)=O)NC(=O)[C@H](CCCNC(=N)N)NC(=O)[C@H](Cc1ccccc1)NC(=O)[C@@H](N)CO)C(C)C)[C@@H](C)O)C(=O)N[C@@H](CCCCN)C(=O)N[C@@H](CCCCN)C(=O)N[C@H](C(=O)N[C@@H](CO)C(=O)N[C@@H](Cc1ccccc1)C(=O)N[C@@H](CCC(N)=O)C(=O)N[C@@H](CCCNC(=N)N)C(=O)N[C@@H](C)C(=O)N[C@@H](CCCCN)C(=O)O)[C@@H](C)O` (H-SFRN[dCha]VGTGMKKTSFQRAK-OH), the Emax result is “inactive”.

Regarding `CSCC[C@H](NC(=O)CNC(=O)[C@@H](NC(=O)CNC(=O)[C@@H](NC(=O)[C@H](NC(=O)[C@H](CC(N)=O)NC(=O)[C@H](CCCNC(=N)N)NC(=O)[C@H](Cc1ccccc1)NC(=O)[C@@H](N)CO)C1CCCCC1)C(C)C)[C@@H](C)O)C(=O)N[C@@H](CCCCN)C(=O)N[C@@H](CCCCN)C(=O)N[C@H](C(=O)N[C@@H](CO)C(=O)N[C@@H](Cc1ccccc1)C(=O)N[C@@H](CCC(N)=O)C(=O)N[C@@H](CCCNC(=N)N)C(=O)N[C@@H](C)C(=O)N[C@@H](CCCCN)C(=O)O)[C@@H](C)O` (H-SFRN[dChg]VGTGMKKTSFQRAK-OH), the Emax entry was “inactive”.

In the case of `CC[C@@H](C)[C@@H](NC(=O)[C@H](CC(N)=O)NC(=O)[C@H](CCCNC(=N)N)NC(=O)[C@H](Cc1ccccc1)NC(=O)[C@@H](N)CO)C(=O)N[C@H](C(=O)NCC(=O)N[C@H](C(=O)NCC(=O)N[C@@H](CCSC)C(=O)N[C@@H](CCCCN)C(=O)N[C@@H](CCCCN)C(=O)N[C@H](C(=O)N[C@@H](CO)C(=O)N[C@@H](Cc1ccccc1)C(=O)N[C@@H](CCC(N)=O)C(=O)N[C@@H](CCCNC(=N)N)C(=O)N[C@@H](C)C(=O)N[C@@H](CCCCN)C(=O)O)[C@@H](C)O)[C@@H](C)O)C(C)C` (H-SFRN[dI]VGTGMKKTSFQRAK-OH), the Emax entry is “inactive”.

For `CSCC[C@H](NC(=O)CNC(=O)[C@@H](NC(=O)CNC(=O)[C@@H](NC(=O)[C@H](NC(=O)[C@H](CC(N)=O)NC(=O)[C@H](CCCNC(=N)N)NC(=O)[C@H](Cc1ccccc1)NC(=O)[C@@H](N)CO)C(C)(C)S)C(C)C)[C@@H](C)O)C(=O)N[C@@H](CCCCN)C(=O)N[C@@H](CCCCN)C(=O)N[C@H](C(=O)N[C@@H](CO)C(=O)N[C@@H](Cc1ccccc1)C(=O)N[C@@H](CCC(N)=O)C(=O)N[C@@H](CCCNC(=N)N)C(=O)N[C@@H](C)C(=O)N[C@@H](CCCCN)C(=O)O)[C@@H](C)O` (H-SFRN[dPen]VGTGMKKTSFQRAK-OH), the Emax result is “inactive”.

Take `CC[C@H](C)C(NC(=O)[C@H](CC(N)=O)NC(=O)[C@H](CCCNC(=N)N)NC(=O)[C@H](Cc1ccccc1)NC(=O)[C@@H](N)CO)C(=O)N[C@H](C(=O)NCC(=O)N[C@H](C(=O)NCC(=O)N[C@@H](CCSC)C(=O)N[C@@H](CCCCN)C(=O)N[C@@H](CCCCN)C(=O)N[C@H](C(=O)N[C@@H](CO)C(=O)N[C@@H](Cc1ccccc1)C(=O)N[C@@H](CCC(N)=O)C(=O)N[C@@H](CCCNC(=N)N)C(=O)N[C@@H](C)C(=O)N[C@@H](CCCCN)C(=O)O)[C@@H](C)O)[C@@H](C)O)C(C)C` (single isomer, unassigned): the Emax result was “inactive”.

Another assay concerns the target T2, Neuropeptide S receptor (Mus musculus). Kind of assay: Antagonist activity at mouse NPSR expressed in HEK293 cells assessed as inhibition of NPS-induced response. It is filed as functional, cell-based. In a few lines:
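HEK293 cells stably expressing mouse NPSR, calcium mobilization. Inhibition response curves to test peptides against 30 nM NPS, run at 37 °C with three up-and-down mixing cycles right after antagonist injection to aid diffusion. Mean of at least four separate experiments performed in duplicate.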
By pKb is commonly meant the Kb on a negative log10 scale, so that one unit is a factor of ten. On to `CSCC[C@H](NC(=O)CNC(=O)[C@@H](NC(=O)CNC(=O)[C@@H](NC(=O)[C@@H](CSC(C)(C)C)NC(=O)[C@H](CC(N)=O)NC(=O)[C@H](CCCNC(=N)N)NC(=O)[C@H](Cc1ccccc1)NC(=O)[C@@H](N)CO)C(C)C)[C@@H](C)O)C(=O)N[C@@H](CCCCN)C(=O)N[C@@H](CCCCN)C(=O)N[C@H](C(=O)N[C@@H](CO)C(=O)N[C@@H](Cc1ccccc1)C(=O)N[C@@H](CCC(N)=O)C(=O)N[C@@H](CCCNC(=N)N)C(=O)N[C@@H](C)C(=O)N[C@@H](CCCCN)C(=O)N[C@@H](CO)C(=O)O)[C@@H](C)O` (H-SFRN[dC](tBu)VGTGMKKTSFQRAKS-OH), for which the negative-log Kb (pKb) was determined as 6.5.
